Measured values published in ChEMBL document CHEMBL1150607, “Ancistrocongolines A-D, new naphthylisoquinoline alkaloids from ancistrocladus congolensis” (J Nat Prod, 2002).
Values after ≈ are worked out from the molar mass of the structure shown.

What was measured:
[1] = system: Trypanosoma cruzi; test: Antitrypanosomal activity against Trypanosoma cruzi Tulahuen strain C2C4 containing galactosidase gene in rat L6 cells after 4 days; type: functional, organism-based; conditions: L6, 96 h
In short: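 L-6 cells seeded 2000/well in RPMI 1640, 10% FBS, 2 mM L-glutamine; after 24 h, 5000 Lac Z trypomastigotes added with serial drug dilutions, 4 days at 37 °C, 5% CO2. CPRG/Nonidet substrate added, colour read at 540 nm after 2–4 h; IC50 from sigmoidal inhibition curve.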

[2] = Cytotoxicity against rat L6 cells after 72 hrs by alamar blue assay; type: cell-based
In short: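 L-6 cells in RPMI 1640 with 10% FBS exposed to serial drug dilutions, protocol closely following the T. b. rhodesiense assay; viability read with Alamar Blue, expressed as IC50.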

[3] = system: Plasmodium falciparum; test: Antimalarial activity against Plasmodium falciparum K1 in human erythrocytes after 48 hrs by [3H]hypoxanthine uptake; type: functional, organism-based
In short: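 Infected human red cells with chloroquine/pyrimethamine-resistant K1 strain exposed to serial dilutions 48 h, 37 °C, reduced O2/elevated CO2; [³H]-hypoxanthine then added, 24 h further incubation, harvested on glass fibre filters, scintillation counted. IC50 from sigmoidal inhibition curve; duplicate, repeated at least once.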

[4] = system: Trypanosoma brucei rhodesiense; test: Antitrypanosomal activity against Trypanosoma brucei rhodesiense after 72 hrs by alamar blue assay; type: functional, organism-based
In short: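 STIB 900 trypanosomes in Minimum Essential Medium with 2-mercaptoethanol and 15% heat-inactivated horse serum, serial drug dilutions, 72 h at 37 °C, 5% CO2; Alamar Blue added, 2–4 h more, fluorescence read ex 530/em 590 nm. Signal expressed as percent of control; IC50 determined.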

[5] = system: Leishmania donovani; test: Antileishmanial activity against Leishmania donovani; type: functional, organism-based

| IC50 [1] | IC50 [3] | IC50 [4] | IC50 [5] | Compound | IC50 at 72 h [2] |
| --- | --- | --- | --- | --- | --- |
| ≥ 90 µg/mL | 3 µg/mL (≈ 7.12 µM) | 15.9 µg/mL (≈ 37.7 µM) | 19.3 µg/mL (≈ 45.8 µM) | COc1cc(O)c(-c2ccc(OC)c3c(OC)cc(C)cc23)c2c1[C@@H](C)N(C)[C@H](C)C2 [ANCISTROCONGOLINE C] | ≥ 90 µg/mL |
| 39.9 µg/mL (≈ 101 µM) | 0.214 µg/mL (≈ 0.544 µM) | 2.97 µg/mL (≈ 7.55 µM) | – | COc1cc(C)cc2c(-c3c(O)cc(O)c4c3C[C@@H](C)N(C)[C@@H]4C)ccc(O)c12 [ANCISTROCONGOLINE A] | 90 µg/mL (≈ 229 µM) |
| 0.382 µg/mL (≈ 1.47 µM) | – | – | – | O=C(Cn1ccnc1[N+](=O)[O-])NCc1ccccc1 [BENZNIDAZOLE] | – |
| 14.5 µg/mL (≈ 38.2 µM) | 0.164 µg/mL (≈ 0.432 µM) | 1.87 µg/mL (≈ 4.93 µM) | 25.1 µg/mL (≈ 66.1 µM) | COc1cc(C)cc2c(-c3c(O)cc(O)c4c3C[C@@H](C)N[C@@H]4C)ccc(O)c12 [KORUPENSAMINE A] | 38 µg/mL (≈ 100 µM) |

Second part, the compound before the results:

| Compound | IC50 [1] | IC50 [3] | IC50 [4] | IC50 [5] | IC50 at 72 h [2] |
| --- | --- | --- | --- | --- | --- |
| COc1c(-c2c(C)cc(OC)c3c(OC)cccc23)c(O)cc2c1[C@@H](C)N[C@H](C)C2 [ANCISTROCONGOLINE D] | 30.1 µg/mL (≈ 73.9 µM) | 1.98 µg/mL (≈ 4.87 µM) | 5.86 µg/mL (≈ 14.4 µM) | > 30 µg/mL | 27.7 µg/mL (≈ 68 µM) |
| C[C@@H]1CC[C@H]2[C@@H](C)C(=O)O[C@@H]3O[C@@]4(C)CC[C@@H]1[C@]32OO4 [ARTEMISININ] | – | 0.001 µg/mL (≈ 0.00354 µM) | – | – | – |
| COc1cc(O)c2c(c1-c1ccc(OC)c3c(OC)cc(C)cc13)C[C@@H](C)N(C)[C@@H]2C [ANCISTROCONGOLINE B] | 17.4 µg/mL (≈ 41.3 µM) | 0.158 µg/mL (≈ 0.375 µM) | 2.54 µg/mL (≈ 6.03 µM) | 18.8 µg/mL (≈ 44.6 µM) | 33.4 µg/mL (≈ 79.2 µM) |
